A short description of series [1]: Relative rate of decomposition is the rate of decomposition in the presence of 10 mMGSH/rate of decomposition in buffer alone. It is filed as ADME. The method in brief:
(§1)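 Phenol red acidification (560 nm) was run in 1 mM potassium phosphate, pH 7.4, 37 °C, with 10 mM GSH added and 1 mM drug. Rates assumed 2 H⁺ released per mol during GSH-initiated decomposition. HCl calibration was done in the GSH-containing mixture. The relative rate is the GSH rate divided by the buffer-alone rate.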

Series [2] in a line: Relative rate of decomposition is the rate of decomposition in the presence of 2% serum/rate of hydrolysis in buffer alone. It is filed as ADME. The method in brief: (§2)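 Hydrolysis was followed by phenol red acidification (560 nm) at pH 7.4, 37 °C, in weak phosphate buffer containing 2% CD-1 mouse serum. Serum came from female CD-1 mice bled by cardiac puncture: blood from 3 mice was pooled, clotted 30 min at 37 °C, centrifuged, and kept on ice ≤6 h. HCl calibration was done in the serum mixture. The relative rate is the serum rate divided by the buffer rate.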

Series [3] is described as follows: Relative rate of decomposition is the rate of decomposition of acyl compound to that of rate of decomposition of compound. Type of series: ADME. In short, it runs like this: (§3)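 Decomposition was followed at 37 °C, pH 7.4, by phenol red (20 mg/L) acidification at 560 nm in 1 mM potassium phosphate. Drug was at 1 mM final, added from a DMSO stock. Rates were calculated as 3 H⁺ per mol for acyl compounds, calibrated with HCl standards. The relative rate is the acyl compound rate divided by the reference tris(sulfonyl) rate.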

Series [4] concerns Mus musculus. Kind of series: Compound was tested for percent cures (60-day survivors) in mice at 10 mg/kg. It is filed as functional. In short, it runs like this: (§4)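 L1210 leukemia was passaged in donor CD2F1 mice. Each recipient mouse received 10⁵ cells. Drug was given ip in 100% DMSO once daily for 6 days, starting 24 h after implantation, at 5–20 mg/kg. Groups were 5–10 mice, with vehicle controls. %T/C = mean survival treated/control × 100, excluding cures. Cures = 60-day survivors. Body-weight change during therapy was taken as toxicity.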

A short description of series [5]: Initial rate of decomposition (1 mM) in 1 mM potassium phosphate buffer. It is filed as ADME. The conditions noted are these: 1000 µM. The method in brief: as §3
Series [6] is described as follows: Rate of decomposition in presence of 10 mM glutathione (GSH). Type of series: ADME. In short, it runs like this: as §1
Series [7] has as its system L1210. Kind of series: Average percent change in body weight against L1210 leukemia in mice at 10 mg/kg. It is filed as functional, Mus musculus. In short, it runs like this:
(§5)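 L1210 leukemia, 10⁵ cells ip per recipient mouse (cells from ip passage in CD₂F₁ donors plus culture). Drug ip in 100% DMSO, ≤0.025 mL, once daily ×6 starting 24 h after implantation; groups of 5 mice (5–10 per group per footnote). Toxicity read-out: average percent change in body weight from onset to termination of therapy; vehicle-treated tumor-bearing controls included.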

Series [8] can be described thus: Rate of decomposition in presence of CD-1 mouse serum. It is filed as ADME. The method in brief: as §2
In series [9] the test system is L1210. The series is described as follows: Average percent change in body weight against L1210 leukemia in mice at 20 mg/kg. It is filed as functional, Mus musculus. In short, it runs like this: as §5
In series [10] the test system is Mus musculus. Kind of series: Average survival time of treated/control mice X 100 was determined at 20 mg/kg. Type of series: functional. The method in brief:
as §4

The subject of series [11] is Mus musculus. The series is described as follows: Compound was tested for percent cures (60-day survivors) in mice at 20 mg/kg. It is filed as functional. In short, it runs like this: as §4
In series [12] the test system is Mus musculus. The series is described as follows: Average survival time of treated/control mice X 100 was determined at 10 mg/kg. It is filed as functional. In short, it runs like this:
as §4

Series [13] has as its system L1210. Kind of series: Average percent change in body weight against L1210 leukemia in mice at 60 mg/kg. Type of series: functional, Mus musculus.
Series [14] relates to Mus musculus. The series is described as follows: Compound was tested for percent cures (60-day survivors) in mice at 60 mg/kg. Type of series: functional.
Series [15] has as its system M5076. Kind of series: Optimal Antitumor Effect was expressed as % T/C against M5076, sc leukemia in mice (i.v.) 36 mg/kg. Type of series: functional, Mus musculus. The conditions noted are these: route intravenous. In short, it runs like this:
(§6)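 Second M5076 sc experiment in C57BL/6 mice: drug iv in 100% DMSO, fixed 10 μL, every other day ×5 from day 1; eight mice/group. Outputs: %T/C (median survival ratio) and T − C growth delay to 1 g tumor, treated minus control.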

Series [16] relates to M5076. Kind of series: Optimal Antitumor Effect was expressed as % T-C against M5076, sc leukemia in mice (i.v.) 36 mg/kg. It is filed as functional, Mus musculus. The conditions noted are these: route intravenous. In short, it runs like this: as §6
Series [17] has as its system M109. Kind of series: Optimal Antitumor Effect was expressed as % T/C against M109, sc leukemia in mice (i.v.) 60 mg/kg. The conditions noted are these: route intravenous. It is filed as functional, Mus musculus. In short, it runs like this: (§7)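 M109 lung carcinoma implanted sc (fragments passaged in Balb/c mice); drug iv in 10% DMSO in saline, 0.01 mL/g, every third day ×4 starting day 1. Eight mice/group, ≥3 dose levels. Read-outs: %T/C from median survival, and T − C = difference in median days for treated vs untreated tumors to reach 1 g (1 mm³ = 1 mg).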

The subject of series [18] is L1210. The series is described as follows: Average percent change in body weight against L1210 leukemia in mice at 7.5 mg/kg. Type of series: functional, Mus musculus. In short, it runs like this: as §5
The test system of series [19] is M109. The series is described as follows: Optimal Antitumor Effect was expressed as T-C against M109, sc leukemia in mice (i.v.) 48 mg/kg. It is filed as functional, Mus musculus. The conditions noted are these: route intravenous.
Series [20] has as its system M5076. Kind of series: Optimal Antitumor Effect was expressed as T-C against M5076, sc leukemia in mice (i.v.) 40 mg/kg. Type of series: functional, Mus musculus. The conditions noted are these: route intravenous. The method in brief:
(§8)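 M5076 reticulum cell sarcoma sc in C57BL/6 mice (fragment passage); drug iv in 10% DMSO in saline, 0.01 mL/g, every other day ×5 from day 1; eight mice/group. %T/C from median survival ratio; T − C = difference in median days for treated vs untreated tumors to reach 1 g.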

Series [21] deals with M5076. The series is described as follows: Optimal Antitumor Effect was expressed as % T/C against M5076, sc leukemia in mice (i.v.) 20 mg/kg. Type of series: functional, Mus musculus. The conditions noted are these: route intravenous. In short, it runs like this:
as §8

Series [22] deals with M109. Kind of series: Optimal Antitumor Effect was expressed as % T/C against M109, sc leukemia in mice (i.v.) 30 mg/kg. Type of series: functional, Mus musculus. The conditions noted are these: route intravenous. In short, it runs like this:
as §7

In series [23] the test system is M109. The series is described as follows: Optimal Antitumor Effect was expressed as % T/C against M109, ip leukemia in mice (i.p.) 60 mg/kg. Type of series: functional, Mus musculus. The conditions noted are these: route intraperitoneal. In short, it runs like this:
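M109 lung carcinoma ip in Balb/c-passaged line; drug ip every third day ×4 from day 1, as fine suspension in 10% DMSO in carboxymethylcellulose with Tween 80 (0.5 mL). Eight mice/group, ≥3 dose levels. %T/C = median survival treated/control ×100; deaths before day 10 counted as toxic.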

In series [24] the test system is M109. Kind of series: Optimal Antitumor Effect was expressed as T-C against M109, sc leukemia in mice (i.v.) 30 mg/kg. The conditions noted are these: route intravenous. Type of series: functional, Mus musculus. In short, it runs like this:
as §7

The test system of series [25] is Mus musculus. Kind of series: Average survival time of treated/control mice X 100 was determined at 7.5 mg/kg. It is filed as functional. The method in brief:
as §4

The subject of series [26] is Mus musculus. The series is described as follows: Compound was tested for percent cures (60-day survivors) in mice at 7.5 mg/kg. It is filed as functional. The method in brief:
as §4

For series [27], the system named is M109. Kind of series: Optimal Antitumor Effect was expressed as % T/C against M109, sc leukemia in mice (i.v.) 32 mg/kg. It is filed as functional, Mus musculus. The conditions noted are these: route intravenous.
Series [28] deals with B16. The series is described as follows: Optimal Antitumor Effect was expressed as T-C against B16 i.d. leukemia in mice (i.p.) 100 mg/kg. It is filed as functional, Mus musculus. The conditions noted are these: route intraperitoneal.
For series [29], the system named is P388. The series is described as follows: Optimal Antitumor Effect was expressed as cures/total against P388, ip, leukemia in mice (i.p.) 200 mg/kg; 3/6. Type of series: functional, Mus musculus. The conditions noted are these: route intraperitoneal.
Series [30] concerns M109. Kind of series: Optimal Antitumor Effect was expressed as T-C against M109, sc leukemia in mice (i.v.) 60 mg/kg. It is filed as functional, Mus musculus. The conditions noted are these: route intravenous. The method in brief: as §7

As to `COCC(=O)N(N(CCCl)S(C)(=O)=O)S(C)(=O)=O`, the Relative rate of decomposition in [1] came out at 50.6; in series [2] it was 3; in series [3], 0.3. For the same molecule, the Cures in series [4] was 100%. The Rate of decomposition is reported as 2.9 (nM of drug) min-1 ml-1 in [5], 147 (nM of drug) min-1 ml-1 in series [6] and 8.57 (nM of drug) min-1 ml-1 in series [8]. Also, the Body weight in [7] is -8.4%.
Turning to `CS(=O)(=O)N(CCCl)N(C(=O)c1ccccc1)S(C)(=O)=O`, the Relative rate of decomposition in series [1] stood at 223; in [2], 7.7; in [3], 0.11. Further, in [9], the Body weight is -7.7%. For the same molecule, the values for the Rate of decomposition in [5], in series [6] and in series [8] were 1.02 (nM of drug) min-1 ml-1, 227 (nM of drug) min-1 ml-1 and 7.86 (nM of drug) min-1 ml-1, respectively. The molecule further came in with a T/C in [10] of 160%. Also, in series [11], the Cures is reported as 20%.
As for `CC(C)(C)C(=O)N(N(CCCl)S(C)(=O)=O)S(C)(=O)=O`, the Body weight in series [9] worked out at 0%. The figures for the Rate of decomposition result in [5], in series [6] and in series [8] were “<= 0.1 (nM of drug) min-1 ml-1”, 11 (nM of drug) min-1 ml-1 and 0.78 (nM of drug) min-1 ml-1, respectively. Moreover, the T/C in series [10] is 302%. Further, the Cures in series [11] is recorded as 60%.
With `CCC(=O)N(N(CCCl)S(C)(=O)=O)S(C)(=O)=O`, the T/C in series [12] is reported as 217%. In [4], this molecule showed a Cures of 90%. Moreover, the Rate of decomposition result in series [5] is recorded as “<= 0.1 (nM of drug) min-1 ml-1”; in series [6], 12.8 (nM of drug) min-1 ml-1; in series [8], 0.45 (nM of drug) min-1 ml-1. In [7], the Body weight is -6.4%.
`CCCC(=O)N(N(CCCl)S(C)(=O)=O)S(C)(=O)=O` had a T/C in series [12] of 207%. The molecule further registered a Cures in series [4] of 20%. Also, the figures for the Rate of decomposition result in series [5], in [6] and in series [8] were “<= 0.1 (nM of drug) min-1 ml-1”, 10.3 (nM of drug) min-1 ml-1 and 0.34 (nM of drug) min-1 ml-1, respectively. Moreover, the Body weight in series [7] is 0%.
On to `CS(=O)(=O)N(CCCl)N(S(C)(=O)=O)S(C)(=O)=O`, for which the Body weight in [13] was -7.2%. The molecule further gave a Relative rate of decomposition in series [3] of 1. For the same molecule, the Rate of decomposition in [5] is 9.58 (nM of drug) min-1 ml-1. The molecule also yielded a Cures in [14] of 100%.
`CC(=O)N(N(CCCl)S(C)(=O)=O)S(C)(=O)=O`: the values for the Relative rate of decomposition in [1], in series [2] and in [3] were 60.3, 3.7 and 0.03 (nM of drug) min-1 ml-1, respectively. The T/C in series [15] is reported as 122%; in series [17], 133%; in series [21], 156%; in [22] it was 128%; in series [23] it was 231%; in series [25], 341%. In series [27], this molecule yielded a T/C of 136%. Moreover, the T-C in series [16] came out at 20.8 days; in series [19], 14.5 days; in series [20], 18.3 days; in series [24] it was 10.5 days; in series [28], 12 days; in [30], 3 days. Further, the Body weight in [18] was determined as 1%. Besides, the results for the Rate of decomposition in series [5], in [6] and in series [8] were 0.24 (nM of drug) min-1 ml-1, 14.5 (nM of drug) min-1 ml-1 and 0.89 (nM of drug) min-1 ml-1, respectively. The same molecule returned a Cures in [26] of 80%. Also, the Cures/total in [29] is 3.

The term T/C denotes the result in the treated group divided by that in the control group, in per cent.

For the origin of these results see ChEMBL document CHEMBL1126947, “Synthesis and evaluation of 1-acyl-1,2-bis(methylsulfonyl)-2-(2- chloroethyl)hydrazines as antineoplastic agents” (J Med Chem, 1993).
